Inhibition of growth and IC50 data for 5 compounds are collected here from ChEMBL document CHEMBL4396885, “Thioether-based 2-aminobenzamide derivatives: Novel HDAC inhibitors with potent in vitro and in vivo antitumor activity” (Eur J Med Chem, 2019).

For test [1], the system named is SMMC-7721. Description: Antiproliferative activity against human SMMC7721 cells assessed as growth inhibition at 8 uM after 72 hrs by CCK-8 assay relative to control. It is filed as functional. The settings on record: SMMC-7721, 72 h, read-out: GI.
The subject of test [2] is A-375. Description: Antiproliferative activity against human A375 cells assessed as decrease in cell viability after 72 hrs by CCK-8 assay. The test is classed as functional, cell-based. The settings on record: A-375, 72 h. The method in brief:
(§1)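 Cells grown to 70–85% confluence (A375, A549, HCT116 in RPMI1640; HeLa, SMMC7721 in DMEM; 10% FBS, 37 °C, 5% CO2), seeded 4000/well, dosed after 12 h across a concentration range, incubated 72 h, then CCK-8 for 1 h; absorbance at 450 nm. IC50 as mean ± SD of three separate experiments.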
On the technique in general: Tetrazolium dyes change colour on reduction, which living cells bring about.

Test [3] relates to HeLa. Description: Antiproliferative activity against human HeLa cells assessed as decrease in cell viability after 72 hrs by CCK-8 assay. The test is classed as functional, cell-based. The method in brief:
as §1

The subject of test [4] is A549. Description: Antiproliferative activity against human A549 cells assessed as growth inhibition at 2 uM after 72 hrs by CCK-8 assay relative to control. It is filed as functional. As to conditions: A549, 72 h, read-out: GI.
In test [5] the test system is SMMC-7721. Description: Antiproliferative activity against human SMMC7721 cells assessed as decrease in cell viability after 72 hrs by CCK-8 assay. It is filed as functional, cell-based. The settings on record: SMMC-7721, 72 h. The method in brief: as §1
Test [6] concerns HCT-116. Description: Antiproliferative activity against human HCT116 cells assessed as decrease in cell viability after 72 hrs by CCK-8 assay. The settings on record: HCT-116, 72 h. It is filed as functional, cell-based. An outline of the steps: as §1
Test [7] relates to HCT-116. Description: Antiproliferative activity against human HCT116 cells assessed as growth inhibition at 8 uM after 72 hrs by CCK-8 assay relative to control. The test is classed as functional. As to conditions: HCT-116, 72 h, read-out: GI.
Test [8] relates to A549. Description: Antiproliferative activity against human A549 cells assessed as growth inhibition at 8 uM after 72 hrs by CCK-8 assay relative to control. The test is classed as functional. The settings on record: A549, 72 h, read-out: GI.
Test [9] concerns A-375. Description: Antiproliferative activity against human A375 cells assessed as growth inhibition at 8 uM after 72 hrs by CCK-8 assay relative to control. As to conditions: A-375, 72 h, read-out: GI. The test is classed as functional.
Test [10] relates to A-375. Description: Antiproliferative activity against human A375 cells assessed as growth inhibition at 2 uM after 72 hrs by CCK-8 assay relative to control. The test is classed as functional. The settings on record: A-375, 72 h, read-out: GI.
Test [11] concerns HCT-116. Description: Antiproliferative activity against human HCT116 cells assessed as growth inhibition at 2 uM after 72 hrs by CCK-8 assay relative to control. It is filed as functional. The settings on record: HCT-116, 72 h, read-out: GI.
For test [12], the system named is SMMC-7721. Description: Antiproliferative activity against human SMMC7721 cells assessed as growth inhibition at 2 uM after 72 hrs by CCK-8 assay relative to control. It is filed as functional. The settings on record: SMMC-7721, 72 h, read-out: GI.
For test [13], the system named is HeLa. Description: Antiproliferative activity against human HeLa cells assessed as growth inhibition at 8 uM after 72 hrs by CCK-8 assay relative to control. The settings on record: read-out: GI. It is filed as functional.
For test [14], the system named is HeLa. Description: Antiproliferative activity against human HeLa cells assessed as growth inhibition at 2 uM after 72 hrs by CCK-8 assay relative to control. It is filed as functional. As to conditions: read-out: GI.
Test [15] deals with A549. Description: Antiproliferative activity against human A549 cells assessed as decrease in cell viability after 72 hrs by CCK-8 assay. It is filed as functional, cell-based. As to conditions: A549, 72 h. The method in brief:
as §1

As a reminder, the IC50 is the concentration needed to halve the response being measured. As to `Nc1ccccc1NC(=O)c1ccc(CSc2cccc(F)c2)cc1`, the inhibition of growth at 8 µM in the test with SMMC-7721 [1] turned out to be 83%; in the test with HCT-116 [7], 81.3%; with A549 [8], 72.7%; in the test with A-375 [9], 76.2%; in the test with HeLa [13] it was 78.4%. For the same compound, the IC50 in the test on A-375 [2] worked out at 3.9 µM; with HeLa [3] it was 3.24 µM; with SMMC-7721 [5], 3.28 µM; in the test with HCT-116 [6], 2.87 µM. Besides, the inhibition of growth at 2 µM in the test with A549 [4] came to 46.9%; in the test on A-375 [10] it was 37.7%; in the test with HCT-116 [11], 5.5%; with SMMC-7721 [12], 18.6%; in the test with HeLa [14], 22.5%.
In the case of `COc1ccc(SCc2ccc(C(=O)Nc3ccccc3N)cc2)cc1OC`, the half-maximal inhibitory concentration (IC50) in the test on A549 [15] was 5.68 µM; in the test on A-375 [2], 4.42 µM; in the test with HeLa [3], 3.07 µM; in the test with SMMC-7721 [5] it was 3.4 µM; in the test on HCT-116 [6] it was 2 µM. Also, the inhibition of growth at 8 µM was found to be 78.9% with SMMC-7721 [1]; 91.5% in the test with HCT-116 [7]; 80.1% with A549 [8]; 84.6% in the test on A-375 [9]; 79.9% in the test with HeLa [13]. Also, the inhibition of growth at 2 µM is 19.9% in the test on A549 [4]; 18.1% with A-375 [10]; 33.6% in the test with HCT-116 [11]; 20.2% with SMMC-7721 [12]; 15.2% in the test on HeLa [14].
With `Cc1ccc(SCc2ccc(C(=O)Nc3ccccc3N)cc2)cc1`, the half-maximal inhibitory concentration (IC50) was 3.27 µM in the test with A549 [15]; 3.7 µM in the test with A-375 [2]; 4.25 µM in the test on HeLa [3]; 3.74 µM in the test with SMMC-7721 [5]; 2.63 µM with HCT-116 [6]. In addition, the inhibition of growth at 8 µM in the test with SMMC-7721 [1] came to 82.7%; in the test on HCT-116 [7], 84%; in the test on A549 [8], 78.3%; in the test with A-375 [9] it was 67%; with HeLa [13], 79.2%. The inhibition of growth at 2 µM in the test with A549 [4] came to 40.5%; with A-375 [10] it was 17.5%; in the test with HCT-116 [11], 74.8%; with SMMC-7721 [12], 25.1%; in the test with HeLa [14], 33.8%.
In the case of `COC(=O)c1ccccc1SCc1ccc(C(=O)Nc2ccccc2N)cc1`, the inhibition of growth at 8 µM in the test with SMMC-7721 [1] was determined as 62.5%; in the test with HCT-116 [7] it was 92%; with A549 [8], 46.1%; in the test on A-375 [9] it was 70.1%; in the test with HeLa [13] it was 55.5%. The half-inhibitory concentration (IC50) is 3.61 µM with A-375 [2], 6.68 µM in the test with HeLa [3], 4.49 µM in the test with SMMC-7721 [5] and 2.78 µM in the test with HCT-116 [6]. Also, the inhibition of growth at 2 µM in the test on A549 [4] was 44.7%; in the test on A-375 [10], 35.1%; in the test with HCT-116 [11] it was 21.8%; in the test with SMMC-7721 [12] it was 18%; with HeLa [14] it was 29.8%.
Take `Nc1ccccc1NC(=O)c1ccc(CSc2ccc(F)cc2)cc1`: the inhibition of growth at 8 µM turned out to be 81.9% with SMMC-7721 [1]; 90.6% in the test with HCT-116 [7]; 44.5% in the test with A549 [8]; 54.3% in the test on A-375 [9]; 79.3% in the test with HeLa [13]. Also, the results for the half-maximal inhibitory concentration (IC50) in the test on HeLa [3], in the test on SMMC-7721 [5] and in the test with HCT-116 [6] were 5.01 µM, 5.77 µM and 4.01 µM, respectively. In addition, the inhibition of growth at 2 µM came to 43.4% in the test with A549 [4]; 19.4% in the test with A-375 [10]; 13.5% in the test with HCT-116 [11]; 6.58% with SMMC-7721 [12]; 27.9% in the test on HeLa [14].
